Source: PubChem (several laboratories)
SF1 activator – activators of human SF-1, primary screen, cell-based, CHO-K1, Gal4-SF-1 LBD, luciferase luminescence; CHO-K1 Gal4-SF-1 LBD luciferase reporter; % increase over DMSO SF-1-specific signal; Steroidogenic factor 1 (Homo sapiens), Q13285; activation, % at 10 µM; 1.9% of 65,000 active; AID 522, 2006;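 active = activation above the mean activation of all tested compounds plus 3 SD, cut at about 50% in these data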
Target sequence (Q13285 whole entry, looked up, the tested form may be a part): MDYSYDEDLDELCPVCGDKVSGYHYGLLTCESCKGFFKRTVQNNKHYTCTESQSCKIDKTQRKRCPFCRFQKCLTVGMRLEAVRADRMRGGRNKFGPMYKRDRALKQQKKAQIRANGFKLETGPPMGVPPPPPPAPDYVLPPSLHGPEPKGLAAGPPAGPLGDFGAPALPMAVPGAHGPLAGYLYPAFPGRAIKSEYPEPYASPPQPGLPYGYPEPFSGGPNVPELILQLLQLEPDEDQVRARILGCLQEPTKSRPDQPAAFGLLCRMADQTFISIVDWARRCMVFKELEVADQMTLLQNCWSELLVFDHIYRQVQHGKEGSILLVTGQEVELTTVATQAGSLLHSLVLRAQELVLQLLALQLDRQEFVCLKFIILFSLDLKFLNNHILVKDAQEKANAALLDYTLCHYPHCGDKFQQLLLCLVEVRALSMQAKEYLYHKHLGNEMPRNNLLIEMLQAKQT
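Material: CHO-K1 cells with Gal4–hSF-1 LBD chimera plus Gal4-driven luciferase / Input: 4,000 CHO-K1 cells per well / Incubation: compound exposure 20 h at 37 °C / Signal: luminescence read 15 min after SteadyLite luciferase reagent, after room-temperature equilibration / Read-out: percent activation versus DMSO / Benchmarks: DMSO negative control and −SF1 background wells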
RORa activator – activators of orphan receptor RORA, primary screen, cell-based, luminescence | CHO-K1 Gal4-RORA LBD luciferase reporter; percent increase over mock-subtracted basal signal | activation, % at 10 µM | 1.5% of 65,000 active | AID 560, 2006;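 active = activation above the mean of all tested compounds plus 3 SD, cut at about 49% in these data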
M1 antag – antagonists of rat M1 muscarinic receptor; Muscarinic acetylcholine receptor M1 (Rattus norvegicus), P08482; CHO-M1 cells, Fluo-4 calcium, ACh EC80 antagonist mode; stronger effect = lower value; B-score at 10 µM; 3.4% of 64,000 active; AID 628, 2007;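 active = calcium fluorescence response, raw or row-and-column corrected B-score, differing from the plate sample mean either way at a set confidence level, mostly lower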
M1 ag – M1 muscarinic receptor agonists, primary screen, CHO-M1 cells, Fluo-4 calcium, agonist mode; Muscarinic acetylcholine receptor M1; B-score at 10 µM; Fluo-4 calcium fluorescence; stronger effect = higher value; 3% of 64,000 active;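 active = fluorescence rise, raw or as B-score row- and column-corrected plate score, outside the 99.7% band of its plate's samples, either direction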
Htt clearance – clearance of mutant huntingtin inclusions, primary screen, imaging, HeLa Exon1htt(103Q)mCFP, confocal imaging; AID 853, 2007; inhibition, % at 1.5 µM; aggregate imaging; zero = plate's median compound well; 0.42% of 47,000 active;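 active = inhibition of aggregate fluorescence above about 70%, also judged a hit by eye on the cell image, limit read from the data, passing the limit was not always enough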;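 also: cells exposed to compound for three days before fixation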
D1 mod – D1 CRE-luciferase signal change, two-sided – cell-based, HEK293 D1, dopamine EC30, D1 allosteric modulator project, primary screen | D(1A) dopamine receptor (Homo sapiens), P21728 | dopamine EC30 potentiation; actives deviate in either direction | B-score at 10 µM | 5.9% of 58,000 active | AID 641, 2007;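 active = luminescence count or its row- and column-corrected plate score outside the 99.7% band of the plate's sample wells, on either side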
Hits are given with their value; n = inactive; x = no result shown. Hits are enriched below; roughly 11% of the tested compounds scored in any of these assays.

SMILES | SF1 activator | RORa activator | M1 antag | M1 ag | Htt clearance | D1 mod
CC(C)(C)n1ncc2c(=O)n(CC(=O)NC3CCCCC3)cnc21 | 68 | n | n | n | x | n
O=C(O)CC1NC(=O)N(c2ccc(Cl)cc2)C1=O (configuration not stated) | n | n | n | n | n | n
Cc1ccccc1CN(c1ccc(C(=O)Nc2ccccc2C(=O)NCc2ccco2)cc1)S(C)(=O)=O | x | x | x | x | n | x
Cc1cc(C)cc(Oc2ccc(C(F)(F)F)cc2C#N)c1 | x | x | x | x | n | x
O=C(CS(=O)(=O)c1ccccc1)c1ccc2c(c1)OCCO2 | 51.5 | n | n | n | n | n
CC1CN(c2nc3c(c(=O)[nH]c(=O)n3C)n2Cc2ccccc2F)CC(C)O1 (configuration not stated) | n | n | n | n | x | x
Cc1ccc(C(=O)c2coc3ccc(O)c(CN4CCN(C)CC4)c23)cc1 | n | n | n | n | n | -3.08
Cc1nnc(N2C(=O)C(O)=C(C(=O)c3ccco3)C2c2ccc(F)cc2)s1 (configuration not stated) | n | n | n | 17.8 | x | n
COc1ccc(-c2nnc3ccc(SCC(=O)N4CCN(c5ccccc5)CC4)nn23)cc1OC | n | n | n | 6.01 | x | n
COc1ccc(CCNC(=O)c2c(O)c3c([nH]c2=O)CCCC3)cc1OC | n | n | n | n | n | n
c1ccc(-c2nc(N3CCOCC3)c3ccccc3n2)nc1 | n | n | n | n | x | n
CCOc1ccc(N2C(=O)CN=C2Nc2ccccc2F)cc1 | x | x | x | x | 97 | x
COCCn1c(NCc2ccc(C)cc2)nc2c1c(=O)[nH]c(=O)n2C | n | n | n | n | x | -3.34
N#CC1=C(N)Oc2n[nH]c(-c3ccccc3)c2C1c1cccnc1 (configuration not stated) | n | n | n | n | n | n
C/C(Cl)=C/CSc1nc2c(c(=O)[nH]c(=O)n2C)n1C(C)C | n | n | n | n | x | 7.92
Cc1cccc(NC(=O)CC(C)(C)C)c1 | n | n | n | n | n | n
COc1cc(C2=NOC(C(=O)NCc3ccco3)C2)cc(OC)c1OC (configuration not stated) | 55.2 | 81.5 | n | n | x | n
O=C(Cc1ccc2cccnc2c1)c1ccc(O)cc1O | n | 59.6 | n | n | n | n
Cn1c(/N=C/c2cccs2)nc2ccccc21 | n | n | n | n | x | n
COc1ccc2nc(SCC(=O)N3CCNC3=O)[nH]c2c1 | 64.8 | n | n | n | n | n
Nn1c(SCc2nc3ccccn3c2Br)nnc1-c1cccnc1 | n | n | n | n | x | n
Cc1cc(C)cc(N2CC34C=CC(O3)C(C(=O)OCC(=O)NCc3ccco3)C4C2=O)c1 (configuration not stated) | n | n | n | n | n | n
Cc1nc2ccccc2c2oc(C(=O)N3CCc4ccccc4C3)cc12 | n | n | n | 6.03 | x | n
CCc1nnc(NC(=O)C2CC(=O)N(c3ccc(C)cc3)C2)s1 (configuration not stated) | n | n | n | n | x | n
CCn1c(=S)[nH]c2nc3c(cc2c1=O)CCCC3 | x | x | x | x | 71.1 | x
SMILES | SF1 activator | RORa activator | M1 antag | M1 ag | Htt clearance | D1 mod
Cn1cc(CC(=O)N2CCN(c3ccc(Cl)cc3)CC2)c2ccccc21 | n | n | n | n | x | n
Cc1c(N=CC=Nc2c(C)n(C)n(-c3ccccc3)c2=O)c(=O)n(-c2ccccc2)n1C | n | n | x | x | x | n
CCN1CC2=C(OC(N)=C(C#N)C2c2cccs2)/C(=C/c2cccs2)C1 (configuration not stated) | n | n | n | n | n | -2.7
O=C(CSc1ncnc2sc3c(c12)CCCCC3)NCc1ccco1 | n | n | n | n | x | n
CSc1nnc2c3c4c(sc3c(=O)n(-c3ccccc3)n12)CC(C)(C)OC4 | n | n | n | n | n | 5.87
CC(=O)Nc1nc2cc3c(cc2s1)OCO3 | n | 71.8 | n | n | x | n
N#Cc1c(/N=C/c2ccco2)sc2c1CCC2 | n | n | n | n | n | n
CC1CCCC(C)N1C(=O)c1cc(-c2cccs2)on1 (configuration not stated) | n | 61.2 | n | n | x | n
COc1cccc(-n2c(C)nc3c(cnn3-c3ccc(C)cc3)c2=O)c1 | n | n | n | n | x | n
CC1CCN(Cc2nc3c(c(=O)n(C)c(=O)n3C)n2CCCc2ccccc2)CC1 | n | n | n | n | n | n
CCCc1nc2c(sc3nc4c(cc32)COC(C)(C)C4)c(=O)n1Cc1ccco1 | n | n | n | n | n | n
CCOc1ccc(Oc2ccc(-c3nnc(-c4ccccc4)o3)cc2[N+](=O)[O-])cc1 | x | x | x | x | n | x
COc1cccc(Cn2c(C3CC3)nc3ccc(NC(=O)c4ccco4)cc3c2=O)c1 | n | n | n | n | x | n
Cc1cc(N)n2ncc(-c3ccccc3)c2n1 | 75.3 | 88.5 | n | n | x | n
Cn1c(-c2ccc3ccccc3n2)nc2cnccc21 | 64.7 | 54.6 | n | n | x | n
CC(C)(C)n1ncc2c(=O)n(CC(=O)NCc3ccco3)cnc21 | 50 | n | n | n | n | n
COC(=O)Cn1c(C)nc2c(sc3nc(C)cc(C)c32)c1=O | 50.1 | n | n | n | n | n
CS(=O)(=O)c1ccc2nc(NC(=O)c3ccco3)sc2c1 | 74.4 | 65.5 | n | n | n | x
CCN1C(=O)NC(c2cc(Br)ccc2OC)C(C(=O)OC)=C1C (configuration not stated) | n | n | n | n | n | n
CC1=C(C#N)c2nc(N)c(C#N)c(C)c2/C1=C\c1ccccc1 | n | n | n | n | x | n
CCOC(=O)c1ccc(NC(=O)Nc2ccc3c(c2)OCCO3)cc1 | n | n | n | n | x | -2.4
Cc1cccc2cc(C#N)c(N3CCN(C)CC3)nc12 | n | n | n | n | n | -2.21
O=C(CSc1nnc(-c2ccc(O)cc2)o1)N1CCOCC1 | n | n | n | n | x | n
COCc1[nH]nc2c1C(c1ccccc1OC)C(C#N)=C(N)O2 (configuration not stated) | n | n | n | n | x | n
CN1CCN(c2nc(-c3ccncc3)nc3ccccc23)CC1 | n | n | n | n | n | -3.84
SMILES | SF1 activator | RORa activator | M1 antag | M1 ag | Htt clearance | D1 mod
COc1cccc(-c2nc(CS(=O)CC(=O)NCc3ccc4c(c3)OCO4)c(C)o2)c1 (configuration not stated) | n | n | n | n | x | n
O=C1/C(=C/Nc2ccc3c(c2)OCO3)CCc2ccccc21 | n | n | n | n | x | -6.15
COc1cc(C2C(C#N)=C(N)Oc3cc(C)n(Cc4ccccn4)c(=O)c32)cc2c1OCO2 (configuration not stated) | n | n | -10 | 33.8 | x | n
COc1ccc2cc3cc(C(=O)NCCc4ccc(OC)c(OC)c4)oc3nc2c1 | n | n | n | n | n | n
O=C(NC1CCCCC1)c1cc(-c2ccco2)on1 | 57.8 | n | n | n | n | n
CC(=O)NC(Cc1ccccc1F)C(=O)NC1CCN(C(=O)c2cnccn2)CC1 (configuration not stated) | n | n | n | n | n | n
CC(C)(C)C(=O)NC(=C(Cl)Cl)P(=O)(O)O | n | n | x | x | n | x
CCCC1C2CN(C(C)C)CC=C2C(C#N)=C(N)C1(C#N)C#N (configuration not stated) | n | n | n | 8.33 | n | n
